In the library only some 2.6% were active in any assay of this set; here they are far more common.
Ec RNAP inh = E. coli RNAP inhibitors, biochemical. E. coli RNA polymerase, fluorescence transcription assay. inhibition, %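 (tested at 10 µM)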. 62,000 compounds, 0.2% hits. AID 559, 2006; in the data active = inhibition above about 20%;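 also: 0% = enzyme without compound and 100% = no enzyme blank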
S1P3 agonist = human S1P3 receptor agonists, primary screen, cell-based, primary and confirmation, NFAT-BLA reporter | 60,000 compounds, 0.1% hits | activation, % at 4.5 µM | Sphingosine 1-phosphate receptor 3 (Homo sapiens), Q99500 | S1P3 NFAT-BLA reporter cells, agonism, FRET ratio; relative to 1 µM S1P, basal subtracted;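 active = activation above the screen-wide mean plus 3 SD, cut at about 4.5% in these data, passing the limit was not always enough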
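Measure – % activation relative to 1 µM S1P (100%), per plate · System – stable CHO line with human S1P3, Gα16, NFAT-BLA reporter · Timing – cells plated overnight, compound 4 h 37 °C, substrate 2 h RT · Technique – fluorescent BLA substrate, ex 405 nm, em 460/535 nm ratio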
5HT1E ag = 5-HT1E receptor agonists, primary screen, cell-based, HTS | 5-hydroxytryptamine receptor 1E (Homo sapiens), P28566 | CHO 5-HT1E Ga15 NFAT-bla reporter, FRET; 0% DMSO wells, 100% control agonist wells | activation, % at 6 µM | 65,000 compounds, 0.69% hits;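 active = activation above a set limit, the screen-wide mean activation plus 3 SD, cut at about 8.5% in these data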;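 also: 100% = positive control agonist at 1 µM giving full maximal response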
5HT1E antag = 5-HT1E receptor antagonists, primary screen, cell-based, HTS | 5-hydroxytryptamine receptor 1E (Homo sapiens), P28566 | CHO 5-HT1E Ga15 NFAT-bla reporter, FRET, antagonist | inhibition, % at 6 µM | 65,000 compounds, 0.99% hits | AID 571, 2007;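 active = inhibition above a set limit, the mean inhibition across every tested compound plus 3 SD, cut at about 29% in these data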;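 also: signal is the 460 over 535 nm emission ratio of beta-lactamase substrate; 0% = agonist plus DMSO wells and 100% = wells without agonist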
HTR1A agonist = human 5-HT1a receptor agonists, primary screen, cell-based, CHO, Ga15 NFAT-bla reporter | AID 567, 2006 | 65,000 compounds, 0.56% hits | 5-hydroxytryptamine receptor 1A (Homo sapiens), P08908 | activation, % at 10 µM | CHO 5-HT1a Ga15 NFAT-bla reporter, FRET ratio; 0% basal, 100% maximal reference agonist;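 active = activation above the screen-wide mean activation plus 3 SD, cut at about 19% in these data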;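 also: 0% = DMSO wells and 100% = 5-CT at EC100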
5-HT1A blocker = human 5-HT1a receptor antagonists, primary screen, cell-based, CHO, Ga15 NFAT-bla reporter; 5-hydroxytryptamine receptor 1A (Homo sapiens), P08908; CHO 5-HT1a Ga15 NFAT-bla reporter, antagonist mode; inhibition, % at 10 µM; 62,000 compounds, 0.68% hits; AID 612, 2007;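 active = inhibition above the mean of all tested compounds plus 3 SD, cut at about 43% in these data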;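 also: receptor stimulated by 5-CT agonist at 100 nM near EC80; beta-lactamase reporter measured by ratiometric fluorescence of a cleavable substrate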
* hit, by the source's call; x = not tested or not shown.

SMILES	Ec RNAP inh	S1P3 agonist	5HT1E ag	5HT1E antag	HTR1A agonist	5-HT1A blocker
C/C(Cl)=C/Cn1c(N2CCCC2)nc2c1c(=O)n(C)c(=O)n2C	6	8.7*	-1	7	-1	13
Cc1nc(SCC#N)c2c(C)c(C)sc2n1	3	0	2	35*	1	19
CCCCCn1c(=N)n(CC(O)COc2ccccc2OC)c2ccccc21 (centres undefined)	4	-1	0	11	0	64*
CC(C)CC(c1nnnn1CC1CCCO1)N1CCN(c2cccc(Cl)c2)CC1 (centres undefined)	10	-1	4	4	-1	23
O=c1nc(-c2ccccc2)c2ccccc2[nH]1	6	-1	0	-7	-1	-2
Cc1cc2n(c1)CCn1c(C)ccc1-2	3	-1	0	9	-3	-8
Cc1ccccc1NS(=O)(=O)c1ccc(C2CNC(=O)C2)cc1 (centres undefined)	8	-1	1	8	-1	2
O=C(NCc1cn2ccsc2n1)c1cccc(C(F)(F)F)c1	22*	2	0	0	-5	5
CNC(=O)CSCc1c(Cl)cccc1Cl	2	-1	-1	8	-3	9
Cc1c(NS(=O)(=O)c2ccccc2)cc(Cl)c(O)c1C	26*	x	x	x	x	x
Cc1cc(C(=O)CSc2nnc(-c3cccnc3)n2-c2ccccc2F)c(C)n1C	-9	-1	-1	17	-2	8
C=CCn1c(=O)c(C#N)cc2c(=O)n3ccccc3nc21	-30	5.2*	16*	-28	43*	-44
CCOC(=O)N1CCC(NC(=O)c2ccc(CS(=O)(=O)c3ccccc3C)o2)CC1	2	1	2	-6	39*	5
Cc1cccc(-c2nnc3n2N=C(c2ccccc2Br)CS3)c1	5	-1	2	31*	-5	16
COCc1c(C(=O)OCC(=O)c2c(N)n(CC(C)C)c(=O)n(C)c2=O)oc2ccccc12	x	-1	0	4	3	28
Cc1ccc(C2c3c(oc4ccccc4c3=O)C(=O)N2c2nnc(C(C)C)s2)o1 (centres undefined)	4	-1	2	32*	-1	1
CCCCCCNC(=O)c1c(N)n(/N=C/c2ccco2)c2nc3ccccc3nc12	-2	0	3	2	31*	-8
CN(C)CCN(Cc1ccccc1)c1ccnc(N(C)C)c1C#N	10	-1	21*	6	4	-1
Cc1onc(-c2ccccc2Cl)c1C(=O)N1CCN(c2ccccc2)CC1	-2	-1	0	-5	1	2
O=C(CSc1nc2ccccc2o1)NCc1ccco1	10	0	0	-16	-3	-14
Cc1cc(C(=O)COc2ncnc3sccc23)c(C)n1C	5	0	0	-11	0	-1
Clc1ccc2[nH]c3c(NCC4CCCO4)ncnc3c2c1 (centres undefined)	-1	0	0	32*	4	11
CC(C)c1cc(=O)oc2c3c4c(cc12)CCCN4CCC3	-3	0	0	15	-5	0
O=C(CN(Cc1ccccc1Cl)C(=O)c1ccc(CN2CCOCC2)o1)NCc1ccccc1	7	-1	-1	-1	1	9
COc1cccc2c1C(=O)c1c(O)c3c(c(O)c1C2=O)C[C@@](O)(C(=O)CO)C[C@@H]3O[C@H]1C[C@H](N)[C@H](O)[C@H](C)O1	32*	1	1	-18	-1	x
CCOc1ccc(CCNC(=O)C(C)n2nc(C)n3c(cc4occc43)c2=O)cc1OCC (centres undefined)	4	1	-1	-8	2	5
CN1CCN(Cc2c(O)ccc3occ(C(=O)c4ccccc4)c23)CC1	10	0	0	-9	-1	4
CCOC(=O)c1[nH]c(C)c(C(=O)c2cc(F)ccc2F)c1C	7	-1	0	56*	-6	50*
